Experimental data pooled from the literature.
Each line is one published result; the experiments were not run side by side.
Read-out: cell growth or viability

COc1cc2c(OC)nc3c4cc5c(cc4cc(OC(C)=O)c3c2cc1OC)OCO5  GI50 (HCT-116; MTT): 1.3 µM
COC(=O)c1c(C)ncn1CC(c1c[nH]c2cc(Br)ccc12)c1c[nH]c2cc(Br)ccc12  CC50 (DH82; MTS; 24 h): > 20 µM
CC[C@H](C)C(=O)O[C@H]1C[C@H](O)C=C2C=C[C@H](C)[C@H](CC[C@@H](O)C[C@@H](O)CC(=O)O)[C@H]21  IC50 (HCT-116; SRB; 72 h): 3.52 µM
CCc1ncn(CC(c2c[nH]c3ccc(C)cc23)c2c[nH]c3ccc(C)cc23)c1C(=O)OC  CC50 (DH82; MTS; 24 h): > 20 µM
O=c1[nH]cc(F)c(=O)[nH]1  CC50 (AGS; crystal violet; 72 h): 769 µM
CC(=O)OC1c2c(ccc3ccc(=O)oc23)OC(C)(C)C1OC(=O)C(C)(O)C(C)O (centres unmarked)  IC50 (HCT-116; WST-1): 16.1 µM
COc1cc2c(OC)nc3c4cc5c(cc4cc(OCCN4CCC(N6CCCCC6)CC4)c3c2cc1OC)OCO5  GI50 (HCT-116; MTT): 11 µM
C/C=C(/C)C(=O)O[C@@H]1[C@H](OC(C)=O)c2c(ccc3ccc(=O)oc23)OC1(C)C  IC50 (HCT-116; WST-1): 55.8 µM
COc1ccc(S(=O)(=O)ON=C2C=C(C)C(=O)C(C)=C2)cc1  CC50 (HCT-116): 7.4 µM
COC(=O)[C@]1(O)C[C@@H](O)[C@@H](O)[C@H](OC(=O)/C=C/c2ccc(O)c(O)c2)C1  IC50 (HCT-116; WST-1): 30.8 µM
CCOC(=O)c1c(C)ncn1CC(c1cn(C)c2ccc([N+](=O)[O-])cc12)c1cn(C)c2ccc([N+](=O)[O-])cc12  CC50 (DH82; MTS; 24 h): > 20 µM
